This excerpt belongs to a sample that is enriched for hits.
XiGFP reactiv – activators of X-chromosome reactivation in mouse fibroblasts; XiGFP mouse fibroblasts, % GFP-positive cells imaging, 3 d; cells co-treated with 5-aza-dC sensitizer; scaled so ellipticine positive control = 100%; activation, % at 7.58 µM; 0.055% of 360,000 active; AID 743238;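 active = mean normalized replicate activation at least 10% and every replicate at or above 10%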;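 note: 0% = median of on-plate neutral control wells and 100% = ellipticine 6 µM median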
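System: 68-5-11 XiGFP fibroblast line | Buffer or medium: DMEM containing 5-aza-dC | Compound: Single point | Times: Compounds 3 days, fix/stain 15 min at room temperature | Benchmarks: Positive control ellipticine, 6 µM final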
ABCB6 inh MLPCN – blocks the human ABCB6 transporter | Q9NP58 | K562-ABCB6 porphyrin accumulation, flow cytometry, 1 h; active compounds read low | fluorescence ratio to DMSO, % at 10 µM | 0.19% of 360,000 active;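 active = fluorescence ratio to DMSO below 75%, the collection mean minus 3 SD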;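 note: signal is porphyrin accumulated inside mitochondria; 100% equals median channel fluorescence of DMSO control wells; lower ratio means ABCB6 inhibition with less porphyrin fluorescence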
Myeloid diff MLP – compounds promoting myeloid differentiation. AID 624256. calls only at 10 µM. 1% of 360,000 active. ER-HoxA9 myeloid progenitors, lysozyme-GFP differentiation, flow cytometry;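 active = normalized GFP-positive differentiation at or above the plate's own cutoff, the solvent-only control mean plus 3 SD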;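 note: cells exposed to compound for four days before flow analysis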
Myeloid diff – compounds promoting myeloid differentiation. shares compounds with Myeloid diff MLP. ER-HoxA9 myeloid progenitors, GFP/Mac1 double-positive flow. calls only. 2% of 2,300 active. AID 651706;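 active = share of green or green-and-red cells above 9 and 9% in run 1 or 4 and 3% in run 2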
GFP autofluor – counter-screen for myeloid differentiation promoters: compound fluorescence | ER-HoxA9 myeloid progenitors, no estrogen, GFP autofluorescence flow cytometry; vehicle wells 0%, positive control 100% | 7.4% of 2,300 active | shares compounds with Myeloid diff MLP | AID 651707 | fluorescence response, % (no concentration beside the values);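 active = over 5% cells positive for green fluorescent reporter, or over 2% positive for both it and APC stain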;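 note: range taken on the double positive population between DMSO and positive control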
* = called active by the depositor; i = inactive; . = no result given; + = active, no number.

SMILES	XiGFP reactiv	ABCB6 inh MLPCN	Myeloid diff MLP	Myeloid diff	GFP autofluor
CCc1ccc(OCC(=O)NCc2ccco2)c(Br)c1	.	91	i	i	0
C/C(=N\Nc1ccccc1)c1c(O)cc(C)oc1=O	0	102	i	.	.
COc1ccc2c3c(n(C)c2c1)[C@@H](CO)N(C(=O)CC1CC1)CC31CN(Cc2nccs2)C1	0	.	.	.	.
CN(C)C(=O)C[C@H]1CC[C@H](NC(=O)C2CCOCC2)[C@H](CO)O1	0	.	.	.	.
O=C(NCc1nnnn1-c1ccc(F)cc1)c1ccc([N+](=O)[O-])o1	0	100	+	i	4
Cc1ccccc1-n1nc(C(=O)c2cccs2)cc(-c2nc3ccccc3[nH]2)c1=N	.	95	i	.	.
CC1CCCN(c2sc(S(C)(=O)=O)nc2S(=O)(=O)c2ccc(Cl)cc2)C1 (stereo not given)	0	87	i	.	.
COc1ccc2c3c(n(C)c2c1)[C@@H](CO)N(Cc1cccc(F)c1)CC31CCN(C)CC1	0	.	.	.	.
COc1ccc2c3c([nH]c2c1)[C@@H](CO)N(C(=O)C1CC1)CC31CCN(C(=O)NC(C)C)CC1	0	.	.	.	.
C1CCCCCC(NCCN2CCNCC2)CCCCC1	0	95	+	i	0
COc1cc(-n2c(N)c(C(=O)NCc3ccco3)c3nc4ccccc4nc32)cc(OC)c1OC	0	96	i	.	.
CC(C)OC(=O)CSc1nnc(CNc2ccc(Cl)cc2)n1C	0	92	i	.	.
C[C@@H]1CN([C@H](C)CO)C(=O)c2cccc(NC(=O)CCCCCC(=O)Nc3ccccc3N)c2O[C@@H]1CN(C)S(=O)(=O)c1cn(C)cn1	-1	.	.	.	.
CSc1ccccc1C(=O)NC1CCCCC1	.	91	i	.	.
COc1ccc2c(C)cc(SCC#N)nc2c1	.	101	i	.	.
CO[C@@H]1CN(C)C(=O)c2cc(NC(=O)CC(F)(F)F)ccc2OC[C@H](C)N(C(=O)C2CCOCC2)C[C@H]1C	0	.	.	.	.
Cc1ccc(S(=O)(=O)Nc2ccc3c(c2)C(=O)N([C@H](C)CO)C[C@H](C)[C@H](CN(C)S(=O)(=O)c2cn(C)cn2)OCCCC[C@@H](C)O3)cc1	0	.	.	.	.
COc1ccc(S(=O)(=O)N2CCOC2CNC(=O)C(=O)NCc2ccccn2)cc1OC (stereo not given)	0	i	+	i	0
C[C@@H]1CN([C@H](C)CO)C(=O)c2cc(NS(=O)(=O)c3cn(C)cn3)ccc2O[C@@H]1CN(C)Cc1ccc2c(c1)OCO2	0	.	.	.	.
CCC(=O)c1cn(CC(=O)Nc2ccccc2Cl)c2ccccc12	0	169	+	i	2.1*
Cn1cc(CC(=O)N2CCN(c3ccccc3F)CC2)c2ccccc21	0	88	i	.	.
CN(C)c1ccc(/C=N/N=C2/NC(=O)/C(=C/c3ccc([N+](=O)[O-])cc3)S2)cc1	.	269	+	i	95*
C[C@@H]1CN([C@@H](C)CO)C(=O)Cc2cc(NC(=O)Cn3cnnn3)ccc2O[C@@H]1CN(C)C(=O)Nc1ccccc1	-1	.	.	.	.
CCCCCN(C(=O)NC(=O)Nn1cnnc1)S(C)(=O)=O	.	102	+	i	0
CO[C@H]1CN(C)C(=O)c2ccc(NC(=O)NC(C)C)cc2OC[C@H](C)N(S(C)(=O)=O)C[C@H]1C	0	.	.	.	.
SMILES	XiGFP reactiv	ABCB6 inh MLPCN	Myeloid diff MLP	Myeloid diff	GFP autofluor
CCn1c(Sc2ccc([N+](=O)[O-])cn2)nnc1-c1ccco1	0	99	i	i	0
C[C@@H]1CN([C@H](C)CO)C(=O)c2cc(NS(=O)(=O)c3ccc(Cl)cc3)ccc2O[C@@H](C)CCCCO[C@@H]1CN(C)Cc1ccc(C(=O)O)cc1	0	.	.	.	.
O=C(Nc1ccccc1O)c1ccc(NS(=O)(=O)c2cccc3cccnc23)cc1	0	105	i	i	0
COC(=O)c1ccccc1NC(=O)c1nc2nc(C)cc(C)n2n1	.	95	i	i	0
Cc1ccccc1CN(c1ccc(C(=O)Nc2ccccc2C(=O)NCc2ccco2)cc1)S(C)(=O)=O	.	107	i	i	0
C[C@@H]1CN([C@@H](C)CO)C(=O)c2cccc(NC(=O)CCCCCC(=O)Nc3ccccc3N)c2O[C@@H]1CN(C)Cc1ccc(Oc2ccccc2)cc1	1	.	.	.	.
CCOC(=O)c1oc2ccc(CNC3CCCCC3)c(Cl)c2c1C	.	97	+	i	0
c1ccc(-n2cc(CN3CCC(N4CCOCC4)CC3)c(-c3ccc4c(c3)OCO4)n2)cc1	0	94	+	i	0
O=C(COc1ccccc1)Nc1nc2cc3c(cc2s1)OCCO3	0	100	i	i	1
COc1ccc(-c2csc(NC(=O)C3CC(=O)N(Cc4ccco4)C3)n2)cc1 (stereo not given)	0	100	i	.	.
COCCN(C(=O)CSc1n[nH]c(-c2ccc(OC)cc2)n1)c1c(N)n(Cc2ccccc2)c(=O)[nH]c1=O	0	122	+	i	0
O=C(CSc1nc2ccccc2n1CC(=O)N1CCOCC1)N1CCCC1	.	75	i	.	.
CC(=O)OCCN1c2ccccc2Sc2cnccc21	0	91	i	.	.
CCOc1ccccc1C1C(C#N)=C(N)Oc2n[nH]c(CC)c21 (stereo not given)	.	96	i	.	.
O=C(C[C@@H]1C[C@@H]2c3cc(NC(=O)c4cccnc4)ccc3O[C@@H]2[C@@H](CO)O1)NCC1CC1	0	.	.	.	.
COc1ccc(S(=O)(=O)N2CC[C@@H]3[C@@H](CO)Nc4ccc(C#Cc5ccccc5OC)cc4[C@@H]32)cc1	0	.	.	.	.
Cc1ccc(-c2nc3ccccc3[nH]2)s1	.	96	i	.	.
COc1ccc(NC(=O)N(C)C[C@H]2OCCCC[C@H](C)Oc3ccc(NC(=O)C4CCCCC4)cc3C(=O)N([C@@H](C)CO)C[C@H]2C)cc1	0	.	.	.	.
O=C(Nc1ccc2nc(C3CC3)n(Cc3ccc(F)cc3)c(=O)c2c1)c1ccco1	.	98	+	i	0
CCOC(=O)C1CCN(C(=O)COc2ccc(Cl)cc2C)CC1	.	101	i	.	.
CCN1C(=O)C(O)(C2COC(C)(C)CC2=O)c2cc(Br)ccc21 (stereo not given)	.	100	i	i	12*
N#C[C@@H]1[C@H](c2ccccc2C2=CCCC2)[C@@H](CO)N1C(=O)C1CCOCC1	0	.	.	.	.
O=C(COC(=O)c1ccccc1OCc1ccc(Cl)cc1)NCC1CCCO1 (stereo not given)	0	96	i	.	.
c1cc(SC2CCCCC2)cc(-c2nc3cnccn3c2NC2CCCCC2)c1	0	109	i	i	0
COc1ccc(NC(=O)N(C)C[C@@H]2OCCCC[C@H](C)Oc3ccc(NS(=O)(=O)c4cn(C)cn4)cc3C(=O)N([C@H](C)CO)C[C@@H]2C)cc1	0	.	.	.	.
CCOC(=O)c1cc2c(ccn2C)n1CC(=O)N(Cc1ccccc1)c1ccc(F)cc1	0	95	i	.	.
Cc1csc(SCc2nnc(-c3ccccc3Br)o2)n1	.	104	i	i	0
CNC[C@H](CC1CCCCC1)NC[C@H](CO)NCCc1cccc(C(F)(F)F)c1	0	97	+	i	5
C#CCNC(=O)C1=C[C@H](c2csc3ccccc23)[C@@H](CCCO)[C@H](OCC)O1	0	91	i	.	.
COc1ccc(NC(=O)Nc2ccc3c(c2)CC(=O)N([C@@H](C)CO)C[C@H](C)[C@@H](CN(C)Cc2ccncc2)O3)cc1	0	.	.	.	.

Bioassay records as filed in PubChem BioAssay.
